Reference: article PMC6364161 (Journal of Veterinary Research, 2018)

Key:
BALB/3T3 cells [1] = experiment: MTT reduction assay, BALB/3T3 cells; assay type: cell-based, Mouse; details: for cell viability at low doses / cell viability: MTT; for cell viability at low doses: BALB/3T3, 100 and 200 μM; for cell viability: BALB/3T3, 100 to 1,400 μM, 24 h, compared to control
How it was run: (§1)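 Cells were plated at 2 × 10^5 cells/mL and cultured 24 h: BALB/3T3 in DMEM with 10% heat-inactivated calf serum, HepG2 in EMEM with 10% heat-inactivated FBS. Medium was then replaced with test compound at 100–1,400 μM, diluted from a 10 mM PBS stock, for 24 h. MTT reduction was read spectrophotometrically as viability relative to untreated control (100%), and IC50 was taken from the dose-response curve. Six independent experiments, triplicate wells.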

HepG2 cells [2] = experiment: LDH release assay, HepG2 cells; assay type: cell-based, human; details: for IC50: LDH leakage assay, HepG2, 24 h incubation; for LDH leakage (membrane integrity): LDH release, HepG2, 100 to 1,400 μM, 24 h
How it was run: (§2)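 Test compounds (10 mM stock in PBS) were diluted in complete medium: DMEM plus 10% heat-inactivated calf serum for BALB/3T3 cells, EMEM plus 10% heat-inactivated FBS for HepG2 cells. Cells were seeded at 2 × 10^5 cells/mL, grown 24 h, then exposed to 100–1,400 μM for 24 h at 37 °C, 5% CO2. Released LDH was taken as a percentage of total LDH absorbance, and IC50 was read from the dose-response curve. Six independent experiments, three wells each.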

HepG2 cells [3] = experiment: Neutral red uptake assay, HepG2 cells; assay type: cell-based, human; details: for cell viability at low doses / cell viability: NRU; for cell viability at low doses: HepG2, 100, 200, and 400 μM; for cell viability: HepG2, 100 to 1,400 μM, 24 h
How it was run: (§3)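 Neutral red uptake, a measure of lysosomal activity. BALB/3T3 cells were grown in DMEM with 10% heat-inactivated calf serum and HepG2 cells in EMEM with 10% heat-inactivated FBS, both seeded at 2 × 10^5 cells/mL for 24 h. Cells were then exposed for 24 h to test compound at 100–1,400 μM, diluted in medium from a 10 mM PBS stock. Viability was measured spectrophotometrically against control cells, and IC50 was read from the dose-response curve. Six independent experiments, three wells per treatment.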

BALB/3T3 cells [4] = experiment: Neutral red uptake assay, BALB/3T3 cells; assay type: cell-based, Mouse; details: NRU; for cell viability at low doses: BALB/3T3, 100, 200, and 400 μM; for cell viability: BALB/3T3, 100 to 1,400 μM, 24 h
How it was run: as §3

BALB/3T3 cells [5] = experiment: LDH release assay, BALB/3T3 cells; assay type: cell-based, Mouse; details: for IC50: LDH leakage assay, BALB/3T3, 24 h incubation; for LDH leakage (membrane integrity): LDH release, BALB/3T3, 100 to 1,400 μM, 24 h
How it was run: as §2

HepG2 cells [6] = experiment: MTT reduction assay, HepG2 cells; assay type: cell-based, human; details: for IC50: MTT assay, HepG2, 24 h incubation; for cell viability at low doses / cell viability: MTT; for cell viability at low doses: HepG2, 100 and 200 μM; for cell viability: HepG2, 100 to 1,400 μM, 24 h, compared to control
How it was run: as §1

HK-2 cells = details: MTT assay, 480 μM; cited from earlier work

IC50 (HepG2 cells [3]; NRU assay, HepG2, 24 h incubation) [µM] | Compound | IC50 (BALB/3T3 cells [1]; MTT assay, BALB/3T3, 24 h incubation) [µM] | cell viability at low doses (BALB/3T3 cells [1]) | cell viability (BALB/3T3 cells [1]) | IC50 (HepG2 cells [2]) [µM] | LDH leakage (membrane integrity) (HepG2 cells [2]) | cell viability at low doses (HepG2 cells [3]) | cell viability (HepG2 cells [3]) | cell viability at low doses (BALB/3T3 cells [4]) | cell viability (BALB/3T3 cells [4]) | IC50 (BALB/3T3 cells [5]) [µM] | LDH leakage (membrane integrity) (BALB/3T3 cells [5]) | IC50 (HepG2 cells [6]) [µM] | cell viability at low doses (HepG2 cells [6]) | cell viability (HepG2 cells [6]) | cell viability (HK-2 cells)
– | [Cl][Ni][Cl] [Nickel chloride, NiCl2] | 700 | increased | significantly decreased in a concentration-dependent manner | 800 | increasingly significant LDH leakage | increased | significantly decreased in a concentration-dependent manner | increased | significantly decreased in a concentration-dependent manner | 300 | increasingly significant LDH leakage | 400 | increased | significantly decreased in a concentration-dependent manner | –
1200 | [Cl-].[Cl-].[Cl-].[Fe+3] [Iron chloride, FeCl3 × 6H2O] | – | – | – | 900 | – | – | – | – | – | 550 | – | 1300 | – | – | –
– | CC(=O)[O-].CC(=O)[O-].[Ni+2] [Ni (II) acetate] | – | – | – | – | – | – | – | – | – | – | – | – | – | – | less than 50%
– | O.O.O.O.O.O.[Cl-].[Cl-].[Cl-].[Fe+3] [Iron chloride, FeCl3 × 6H2O] | – | increased | significantly decreased in a concentration-dependent manner | – | increasingly significant LDH leakage | increased | significantly decreased in a concentration-dependent manner | increased | significantly decreased in a concentration-dependent manner | – | increasingly significant LDH leakage | – | increased | significantly decreased in a concentration-dependent manner | –
